Results from ChEMBL document CHEMBL1141192 (J Med Chem, 2005).
pIC50: −log10 of the molar value. Values after ≈ are worked out from the molar mass of the structure shown.

Key:
[1] = system: Rattus norvegicus; test: Hyperalgesia in male SD rat administered 1 hr before carrageenan injection, analgesia tested at 5 hrs; format: functional, Sprague-Dawley
Summary of the method: (§1)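 Fasted male SD rats (94–118 g); compound suspended in 0.1% MC, given orally at 1, 3 and 10 mg/kg either 1 h before (prophylactic) or 2 h after (therapeutic) intraplantar carrageenan (1%, 100 μL/paw). Mechanical threshold read by Randall-Selitto analgesimeter at 3, 4, 5 and 6 h post-carrageenan.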

[2] = system: Rattus norvegicus; test: Hyperalgesia in male SD rat administered 2 hrs after carrageenan injection, analgesia tested at 3 hrs; format: functional; settings: Sprague-Dawley; summary of the method: as §1
[3] = system: Rattus norvegicus; test: Hyperalgesia in male SD rat administered 2 hrs after carrageenan injection, analgesia tested at 4 hrs; format: functional; settings: Sprague-Dawley; summary of the method: as §1
[4] = system: Rattus norvegicus; test: Hyperalgesia in male SD rat administered 2 hrs after carrageenan injection, analgesia tested at 5 hrs; format: functional; settings: Sprague-Dawley; summary of the method: as §1
[5] = species: Rattus norvegicus; test: Inhibition of formalin induced paw pain in male SD rat; format: functional; settings: Sprague-Dawley
Summary of the method: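 Fasted male SD rats (4 weeks, 105–115 g), six per dose group; compound in 0.1% MC po at 0.3, 1, 3 and 10 mg/kg, 15 min before 50 μL of 2% formalin s.c. into right hindpaw plantar surface.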

[6] = system: Rattus norvegicus; test: Hyperalgesia in male SD rat administered 1 hr before carrageenan injection, analgesia tested at 3 hrs; format: functional; settings: Sprague-Dawley; summary of the method: as §1
[7] = system: Rattus norvegicus; test: Hyperalgesia in male SD rat administered 1 hr before carrageenan injection, analgesia tested at 4 hrs; format: functional; settings: Sprague-Dawley; summary of the method: as §1
[8] = Clearance in dog at 3 mg/kg, po; format: ADME, organism-based, Canis lupus familiaris; set-up: dose 3 mg/kg, route oral; settings: in vivo
Summary of the method: (§2)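 Compound at 3 mg/kg in 0.1% MC given po or iv to rats or dogs; plasma sampled at 0.25, 0.5, 1, 2, 4, 8 and 24 h; drug levels measured by HPLC.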

[9] = system: Rattus norvegicus; test: Hyperalgesia in male SD rat administered 2 hrs after carrageenan injection, analgesia tested at 6 hrs; format: functional, Sprague-Dawley; summary of the method: as §1
[10] = species: Rattus norvegicus; test: Rotarod test in rat at 0.5 hrs; format: functional; settings: Sprague-Dawley
Summary of the method: (§3)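 Fasted male SD rats (94–104 g), n = 6 per dose group, given 10–300 mg/kg po in 0.1% MC after training on a 5 rpm rotorod; walking time recorded at 0, 0.5, 1, 2 and 5 h post-dose, 150 s cutoff.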

[11] = species: Rattus norvegicus; test: Rotarod test in rat at 1 hr; format: functional; settings: Sprague-Dawley; summary of the method: as §3
[12] = species: Rattus norvegicus; test: Rotarod test in rat at 2 hrs; format: functional; settings: Sprague-Dawley; summary of the method: as §3
[13] = species: Rattus norvegicus; test: Rotarod test in rat at 5 hrs; format: functional; settings: Sprague-Dawley; summary of the method: as §3
[14] = system: Callitrichinae; test: Bradykinin-induced licking in male marmoset monkey; format: functional, Callithrix jacchus
Summary of the method: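 Male marmosets (293–359 g), 4–6 per group, individually housed; dosed po at 0.1, 1.0 and 10 mg/kg in 0.1% MC (vehicle control). 60 min post-dose, 100 μL of 1 mM bradykinin in saline injected i.pl. into foot pad. Response scored 0–3 every 15 s for 15 min from video; ataxia, sedation, emesis monitored. Alternate foot pads, 2-week intervals.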

[15] = Oral bioavailability in rat at 3 mg/kg, po; format: ADME, organism-based; settings: in vivo; summary of the method: as §2
[16] = Half life at early phase in rat at 3 mg/kg, po; format: ADME, organism-based; set-up: dose 3 mg/kg, route oral; settings: in vivo; summary of the method: as §2
[17] = Half life at late phase in rat at 3 mg/kg, po; format: ADME, organism-based; set-up: dose 3 mg/kg, route oral; settings: in vivo; summary of the method: as §2
[18] = Metabolic stability by incubation with human liver microsomes; format: ADME, Microsome
[19] = system: Rattus norvegicus; test: Toxicity in rat liver administered at 75 umol/kg, iv; format: organism-based; settings: in vivo
Summary of the method: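 Three male rats given 75 μmol/kg total iv in 75:25 PEG-400/saline as two 40-min infusions 12 h apart; serum taken 24 h after first infusion for bilirubin, SGOT, SGPT, creatine, GGT, albumin, glucose, BUN and ALP.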

[20] = Half life in dog at 3 mg/kg, po; format: ADME, organism-based, Canis lupus familiaris; set-up: dose 3 mg/kg, route oral; settings: in vivo; summary of the method: as §2
[21] = Time taken to achieve maximum concentration in rat at 3 mg/kg, po; format: ADME, organism-based; set-up: dose 3 mg/kg, route oral; settings: in vivo; summary of the method: as §2
[22] = Time taken to achieve maximum concentration in dog at 3 mg/kg, po; format: ADME, organism-based, Canis lupus familiaris; set-up: dose 3 mg/kg, route oral; settings: in vivo; summary of the method: as §2
[23] = Maximum concentration in rat at 3 mg/kg, po; format: ADME, organism-based; set-up: dose 3 mg/kg, route oral; settings: in vivo; summary of the method: as §2
[24] = Maximum concentration in dog at 3 mg/kg, po; format: ADME, organism-based, Canis lupus familiaris; set-up: dose 3 mg/kg, route oral; settings: in vivo; summary of the method: as §2
[25] = AUC (0-24) in rat at 3 mg/kg, po; format: ADME, organism-based; set-up: time < 24 hr, dose 3 mg/kg, route oral; settings: plasma
[26] = AUC (0-24) in dog at 3 mg/kg, po; format: ADME, organism-based, Canis lupus familiaris; set-up: time < 24 hr, dose 3 mg/kg, route oral; settings: plasma
[27] = system: Rattus norvegicus; test: Volume of distribution in rat at 3 mg/kg, po; format: ADME, organism-based; set-up: dose 3 mg/kg, route oral; settings: in vivo; summary of the method: as §2
[28] = system: Canis familiaris; test: Volume of distribution in dog at 3 mg/kg, po; format: ADME, organism-based, Canis lupus familiaris; set-up: dose 3 mg/kg, route oral; settings: in vivo; summary of the method: as §2
[29] = Clearance in rat at 3 mg/kg, po; format: ADME, organism-based; set-up: dose 3 mg/kg, route oral; settings: in vivo; summary of the method: as §2
[30] = target: Adenosine kinase (Homo sapiens, UniProt P55263); test: Inhibitory activity against recombinant human adenosine kinase
[31] = system: Rattus norvegicus; test: Inhibition of the licking and biting response at 20 mg/kg, po in rat by formalin paw antinociceptive assay; format: functional; settings: Sprague-Dawley
Summary of the method: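 Screening: fasted male SD rats (105–115 g), three per compound, 20 mg/kg po in 0.1% MC 15 min before 2% formalin (50 μL s.c., right hindpaw). Licking/biting scored 5 s per 30 s; percent inhibition reported for 2nd phase (15–30 min); positive control 5 mg/kg po each run.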

[32] = Solubility in water at pH 7.4

Chain of Adenosine kinase (P55263 whole entry): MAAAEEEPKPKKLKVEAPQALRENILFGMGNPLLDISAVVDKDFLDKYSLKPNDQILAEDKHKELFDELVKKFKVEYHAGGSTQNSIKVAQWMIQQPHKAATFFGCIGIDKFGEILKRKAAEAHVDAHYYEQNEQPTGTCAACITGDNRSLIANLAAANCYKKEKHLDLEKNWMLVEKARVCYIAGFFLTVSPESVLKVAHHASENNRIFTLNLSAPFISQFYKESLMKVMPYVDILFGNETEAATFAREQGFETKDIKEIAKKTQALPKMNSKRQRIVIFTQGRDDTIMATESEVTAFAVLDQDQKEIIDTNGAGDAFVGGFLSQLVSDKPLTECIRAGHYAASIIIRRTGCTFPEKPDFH

- CL/F [8]: 2.1 L/h/kg
- bioavailability [15]: 128%
- half-life [16]: 0.3 h
- half-life [17]: 5.2 h
- half-life [18]: 3.3 h
- half-life [20]: 2 h
- Tmax [21]: 0.3 h
- Tmax [22]: 0.3 h
- Cmax [23]: 0.66 µg/mL
- Cmax [24]: 0.518 µg/mL
- AUC at 24 h [25]: 0.981 µg·h/mL
- AUC at 24 h [26]: 1.49 µg·h/mL
- Vdss [27]: 3.3 L/kg
- Vdss [28]: 6.3 L/kg
- CL/F [29]: 3.4 L/h/kg
- pIC50 [30]: 8.52
- solubility [32]: 0.032 mg/mL (≈ 75.6 µM)
Structure (SMILES): C[C@H]1O[C@@H](n2cc(-c3ccccc3)c3c(NCC(=O)NC4CC4)ncnc32)[C@H](O)[C@@H]1O
- Inhibition [1]: <50%
- ED50 [2]: 1.6 mg/kg
- ED50 [3]: 4.1 mg/kg
- ED50 [4]: 6.5 mg/kg
- ED50 [5]: 2.5 mg/kg
- ED50 [6]: 2.6 mg/kg
- ED50 [7]: 3.8 mg/kg
- Inhibition [9]: <50%
- ED50 [10]: > 300 mg/kg
- ED50 [11]: > 300 mg/kg
- ED50 [12]: 102 mg/kg
- ED50 [13]: 62 mg/kg
- ED50 [14]: 0.9 mg/kg
- Activity [19]: Non-toxic
- inhibition in vivo at 20 mg/kg [31]: 66%
